# Measurements taken from ChEMBL document CHEMBL4680204, “Tariquidar-related triazoles as potent, selective and stable inhibitors of ABCG2 (BCRP)” (Eur J Med Chem, 2020).
# Columns and labels:
# ABCB1 = ABCB1 (Homo sapiens, UniProt P08183); assay: Inhibition of ABCB1 in human KB-V1 cells using calcein-AM as substrate measured after 10 mins by fluorescence assay relative to tariquidar; type: cell-based; conditions: probe calcein-AM, read-out: Imax
# How it was run: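 KB-V1 cells kept in 330 nM vinblastine, 20,000/well, attached overnight, washed with HEPES loading buffer pH 7.4, then 10 min at 37 °C with 0.5 µM calcein-AM, BSA, Pluronic F-127 and rising compound concentrations, in triplicate. PFA-fixed, PBS-washed, fluorescence read at 485/535 nm.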
# ABCC1 (MRP1) [1] = target: T1, ABCC1 (MRP1) (Homo sapiens, UniProt P33527); assay: Inhibition of human ABCC1 transfected in MDCK2-MRP1 cells up to 100 uM using calcein-AM as substrate measured after 1 hr by fluorescence assay relative to control; type: cell-based; conditions: probe calcein-AM
# How it was run: (§1)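 MDCK.2 cells transfected with human ABCC1, 20,000/well, attached overnight, washed with HEPES buffer pH 7.4, then 1 h at 37 °C with 0.5 µM calcein-AM, BSA, Pluronic and compounds, in triplicate. PFA-fixed, read at 485/535 nm.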
# [2] = target: ATP-dependent translocase ABCB1 (Homo sapiens, UniProt P08183); assay: Inhibition of ABCB1 in human KB-V1 cells using calcein-AM as substrate measured after 10 mins by fluorescence assay; type: cell-based
# [3] = target: Multidrug resistance-associated protein 1 (Homo sapiens, UniProt P33527); assay: Inhibition of human ABCC1 transfected in MDCK2-MRP1 cells using calcein-AM as substrate measured after 1 hr by fluorescence assay; type: cell-based
# How it was run: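 MDCK.2 cells transfected with human ABCC1, 20,000/well, attached overnight, washed with HEPES buffer pH 7.4, then 1 h at 37 °C with 0.5 µM calcein-AM, BSA, Pluronic and compounds, in triplicate.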
# [4] = target: T2, Broad substrate specificity ATP-binding cassette transporter ABCG2 (Homo sapiens, UniProt Q9UNQ0); assay: Inhibition of sulfasalazine-stimulated ABCG2 ATPase activity (unknown origin) expressed in baculovirus infected Sf9 insect cells using ATP as substrate measured after 1 hr by colorimetric assay
# T2 sequence (Q9UNQ0 whole entry): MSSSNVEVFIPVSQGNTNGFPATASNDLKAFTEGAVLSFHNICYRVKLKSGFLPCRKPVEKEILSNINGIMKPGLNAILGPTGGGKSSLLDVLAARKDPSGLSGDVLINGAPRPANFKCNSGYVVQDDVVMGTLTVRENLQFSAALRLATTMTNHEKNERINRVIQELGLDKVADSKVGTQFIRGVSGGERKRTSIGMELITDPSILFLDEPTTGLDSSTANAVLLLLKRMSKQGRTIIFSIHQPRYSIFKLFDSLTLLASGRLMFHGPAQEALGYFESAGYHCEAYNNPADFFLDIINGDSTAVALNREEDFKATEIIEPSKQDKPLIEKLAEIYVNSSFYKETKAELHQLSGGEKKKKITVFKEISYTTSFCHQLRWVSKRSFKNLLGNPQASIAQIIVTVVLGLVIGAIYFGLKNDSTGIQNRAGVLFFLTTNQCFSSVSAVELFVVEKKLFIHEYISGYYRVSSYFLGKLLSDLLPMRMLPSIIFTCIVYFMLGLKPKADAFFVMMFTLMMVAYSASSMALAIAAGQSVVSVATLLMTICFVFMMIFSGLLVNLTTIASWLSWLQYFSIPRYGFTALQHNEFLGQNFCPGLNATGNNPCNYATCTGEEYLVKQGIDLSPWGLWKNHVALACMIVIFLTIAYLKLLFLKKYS
# ABCG2 (Homo sapiens) [5] = assay: Inhibition of sulfasalazine-stimulated ABCG2 ATPase activity (unknown origin) expressed in baculovirus infected Sf9 insect cells using ATP as substrate measured after 1 hr by colorimetric assay relative to FTC; conditions: probe ATP, read-out: Imax
# ABCG2 = target: T3, ABCG2 (Homo sapiens, UniProt Q9UNQ0); assay: Inhibition of ABCG2 in topotecan-cultured human MCF7 cells using Hoechst 33342 as substrate measured after 2 hrs by fluorescence assay relative to FTC; type: cell-based; conditions: probe Hoechst 33342, read-out: Imax
# T3 sequence (Q9UNQ0 whole entry): T2 sequence (Q9UNQ0 whole entry)
# ABCC1 (MRP1) [6] = target: T1, ABCC1 (MRP1); assay: Inhibition of human ABCC1 transfected in MDCK2-MRP1 cells using calcein-AM as substrate measured after 1 hr by fluorescence assay relative to reversan; type: cell-based; conditions: MDCK2-MRP1 cells transfected with human ABCC1, probe calcein-AM, read-out: Imax; how it was run: as §1
# [7] = target: T2, Broad substrate specificity ATP-binding cassette transporter ABCG2; assay: Inhibition of ABCG2 in topotecan-cultured human MCF7 cells using Hoechst 33342 as substrate measured after 2 hrs by fluorescence assay; type: cell-based
# ABCG2 (Homo sapiens) [8] = assay: Activation of ABCG2 ATPase activity (unknown origin) expressed in baculovirus infected Sf9 insect cells using ATP as substrate measured after 1 hr by colorimetric assay relative to sulfasalazine; conditions: probe ATP
# ABCG2 (Homo sapiens) [9] = assay: Activation of ABCG2 ATPase activity (unknown origin) expressed in baculovirus infected Sf9 insect cells using ATP as substrate measured after 1 hr by colorimetric assay; conditions: probe ATP
# [10] = Cytotoxicity against human MCF7/Topo cells assessed as reduction in cell viability up to 1 uM by crystal violet staining based assay
# How it was run: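 MCF-7/Topo cells kept in 550 nM topotecan, seeded at 1500/well and attached overnight, then exposed to compounds (DMSO 0.1% vehicle; vinblastine 300 nM as reference cytostatic) for varying periods, 8 wells per concentration. Fixed with 2% glutardialdehyde, stained with 0.02% crystal violet, dye redissolved in 70% EtOH, A580 read. Corrected T/C from treated, growth-control and t0 absorbances.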
# [11] = Cytotoxicity against human MCF7/Topo cells assessed as reduction in cell viability at 10 uM by crystal violet staining based assay
# How it was run: (§2)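 MCF-7/Topo cells kept in 550 nM topotecan, seeded at 1500 cells/well, attached overnight. Compound added next day (0.1% DMSO vehicle; vinblastine 300 nM positive control), 8 wells per concentration. Long-term kinetic incubation with plates fixed in 2% glutardialdehyde at several time points. Crystal violet stain redissolved in 70% EtOH, A580 read; corrected T/C (%) calculated against t0 absorbance.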
# [12] = Cytotoxicity against human MCF7/Topo cells assessed as reduction in cell viability up to 3 uM by crystal violet staining based assay; how it was run: as §2
# Sequence of Multidrug resistance-associated protein 1 (P33527 whole entry): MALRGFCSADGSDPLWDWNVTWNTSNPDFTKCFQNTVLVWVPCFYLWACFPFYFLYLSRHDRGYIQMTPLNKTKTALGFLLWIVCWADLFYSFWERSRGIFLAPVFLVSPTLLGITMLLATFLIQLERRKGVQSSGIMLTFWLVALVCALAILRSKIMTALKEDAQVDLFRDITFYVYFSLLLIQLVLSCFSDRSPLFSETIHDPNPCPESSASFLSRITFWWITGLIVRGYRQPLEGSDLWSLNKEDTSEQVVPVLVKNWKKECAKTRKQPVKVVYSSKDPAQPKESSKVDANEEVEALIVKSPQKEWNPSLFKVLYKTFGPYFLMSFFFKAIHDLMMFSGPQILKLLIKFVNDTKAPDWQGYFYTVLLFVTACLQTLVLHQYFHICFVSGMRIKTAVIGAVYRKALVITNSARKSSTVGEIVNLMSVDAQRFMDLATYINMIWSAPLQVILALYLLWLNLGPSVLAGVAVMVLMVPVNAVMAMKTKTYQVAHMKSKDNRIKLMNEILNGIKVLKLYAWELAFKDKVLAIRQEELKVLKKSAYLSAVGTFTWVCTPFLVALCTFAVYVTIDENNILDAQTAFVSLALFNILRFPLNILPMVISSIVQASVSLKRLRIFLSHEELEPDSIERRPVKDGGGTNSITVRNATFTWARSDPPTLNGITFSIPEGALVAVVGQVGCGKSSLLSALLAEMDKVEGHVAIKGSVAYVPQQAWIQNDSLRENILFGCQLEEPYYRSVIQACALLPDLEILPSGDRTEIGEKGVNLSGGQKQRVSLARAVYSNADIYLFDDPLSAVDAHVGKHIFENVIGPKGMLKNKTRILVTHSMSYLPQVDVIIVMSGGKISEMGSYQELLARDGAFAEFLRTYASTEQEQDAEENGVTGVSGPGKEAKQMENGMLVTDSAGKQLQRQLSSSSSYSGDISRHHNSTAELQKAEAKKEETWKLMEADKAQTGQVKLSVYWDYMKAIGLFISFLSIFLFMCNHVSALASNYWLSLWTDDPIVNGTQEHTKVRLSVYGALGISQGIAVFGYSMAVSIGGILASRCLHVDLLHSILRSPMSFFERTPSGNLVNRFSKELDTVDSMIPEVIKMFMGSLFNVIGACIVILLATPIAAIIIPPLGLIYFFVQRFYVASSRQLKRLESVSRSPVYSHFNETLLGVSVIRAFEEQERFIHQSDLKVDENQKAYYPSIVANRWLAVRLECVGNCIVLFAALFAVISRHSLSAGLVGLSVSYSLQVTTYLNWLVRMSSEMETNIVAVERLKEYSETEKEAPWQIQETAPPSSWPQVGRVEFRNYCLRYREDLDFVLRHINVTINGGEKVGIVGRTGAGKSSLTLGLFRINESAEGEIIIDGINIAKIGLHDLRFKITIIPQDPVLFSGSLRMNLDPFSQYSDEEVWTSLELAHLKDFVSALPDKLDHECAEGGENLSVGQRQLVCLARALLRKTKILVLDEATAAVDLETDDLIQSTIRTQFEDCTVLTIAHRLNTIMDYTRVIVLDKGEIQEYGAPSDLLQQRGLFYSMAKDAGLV
# T1 sequence (P33527 whole entry): as above
# Sequence of ATP-dependent translocase ABCB1 (P08183 whole entry): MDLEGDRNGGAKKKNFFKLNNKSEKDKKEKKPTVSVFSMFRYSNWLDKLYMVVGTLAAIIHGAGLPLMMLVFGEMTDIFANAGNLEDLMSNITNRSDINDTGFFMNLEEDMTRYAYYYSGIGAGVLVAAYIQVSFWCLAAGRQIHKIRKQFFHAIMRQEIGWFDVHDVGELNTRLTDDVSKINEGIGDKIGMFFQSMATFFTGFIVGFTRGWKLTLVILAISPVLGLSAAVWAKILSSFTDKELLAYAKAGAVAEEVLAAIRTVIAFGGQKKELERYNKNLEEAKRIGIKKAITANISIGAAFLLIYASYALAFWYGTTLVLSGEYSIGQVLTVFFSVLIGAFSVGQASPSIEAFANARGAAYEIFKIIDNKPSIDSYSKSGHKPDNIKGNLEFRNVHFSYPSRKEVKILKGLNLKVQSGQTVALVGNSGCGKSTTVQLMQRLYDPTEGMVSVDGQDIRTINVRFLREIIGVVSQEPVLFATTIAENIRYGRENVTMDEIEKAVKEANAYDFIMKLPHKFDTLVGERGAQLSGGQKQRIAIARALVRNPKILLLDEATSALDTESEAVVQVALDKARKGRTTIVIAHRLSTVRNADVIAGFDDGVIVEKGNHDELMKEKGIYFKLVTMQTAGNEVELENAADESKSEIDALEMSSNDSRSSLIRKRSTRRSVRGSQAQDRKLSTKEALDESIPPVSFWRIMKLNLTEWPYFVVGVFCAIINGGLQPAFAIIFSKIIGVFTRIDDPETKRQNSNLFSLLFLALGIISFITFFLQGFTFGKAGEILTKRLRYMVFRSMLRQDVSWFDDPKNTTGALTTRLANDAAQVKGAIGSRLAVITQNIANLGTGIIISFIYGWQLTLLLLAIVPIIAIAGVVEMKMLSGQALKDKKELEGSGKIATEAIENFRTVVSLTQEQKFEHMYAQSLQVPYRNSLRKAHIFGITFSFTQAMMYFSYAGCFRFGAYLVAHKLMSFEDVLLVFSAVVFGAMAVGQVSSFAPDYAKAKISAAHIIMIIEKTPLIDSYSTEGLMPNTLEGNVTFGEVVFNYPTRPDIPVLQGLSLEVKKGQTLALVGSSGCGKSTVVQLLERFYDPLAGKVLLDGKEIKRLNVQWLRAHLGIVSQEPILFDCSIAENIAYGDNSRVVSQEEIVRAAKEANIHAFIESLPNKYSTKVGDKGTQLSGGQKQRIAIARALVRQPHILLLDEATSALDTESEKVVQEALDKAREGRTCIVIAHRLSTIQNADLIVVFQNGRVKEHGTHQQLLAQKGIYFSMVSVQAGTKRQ
# Sequence of ABCB1 (P08183 whole entry): as above
SMILES,"Emax at 10 min, 10 µM (ABCB1) [%]",inhibition at 1 h (ABCC1 (MRP1) [1]) [%],IC50 ([2]; read-out: IC50) [nM],IC50 [4] [nM],Emax at 2 h (ABCG2) [%],IC50 [7] [nM],Emax at 1 h (ABCG2 (Homo sapiens) [8]) [%],IC50 ([2]; kb-v1),also measured
COC(=O)c1ccc(-c2cn(-c3ccc(CCN4CCc5ccccc5C4)cc3)nn2)cc1NC(=O)c1ccc2ccccc2n1,≥ 11,≤ 10,≥ 38300,–,–,–,–,–,–
COc1ccc2[nH]cc(CCNC(=O)c3cc(=O)c4c(OCc5ccc(Br)cc5)cccc4o3)c2c1,> 11,–,–,745,109,707,0,–,"IC50 [3]: 3600 nM; Emax at 1 h (ABCG2 (Homo sapiens) [5]): 113%; Emax at 1 h, 30 µM (ABCC1 (MRP1) [6]): 15%"
COC(=O)c1ccc(C(=O)Nc2ccc(CCN3CCc4cc(OC)c(OC)cc4C3)cc2)cc1NC(=O)c1ccc2ccccc2n1,≥ 14,≤ 10,≥ 12100,294,99,101,-27,–,EC50 at 1 h (ABCG2 (Homo sapiens) [9]): 105 nM; Emax at 1 h (ABCG2 (Homo sapiens) [5]): 105%
COc1ccc(C(=O)N2CCc3c([nH]c4ccccc34)C2c2ccc(Cl)c(Cl)c2)cc1 (stereo not drawn),–,≤ 10,–,226,111,1110,-37,Not Active,EC50 at 1 h (ABCG2 (Homo sapiens) [9]): 134 nM; Emax at 1 h (ABCG2 (Homo sapiens) [5]): 141%
COc1cc2c(cc1OC)CN(CCc1ccc(-n3cc(-c4ccc(C(=O)C(C)C)c(NC(=O)c5ccc6ccccc6n5)c4)nn3)cc1)CC2,≥ 24,–,≥ 21800,–,90,295,–,–,"IC50 [3]: ≥ 19000 nM; Emax at 1 h, 30 µM (ABCC1 (MRP1) [6]): ≥ 14%"
CCC(=O)c1ccc(-c2cn(-c3ccc(CCN4CCc5cc(OC)c(OC)cc5C4)cc3)nn2)cc1NC(=O)c1ccc2ccccc2n1,–,≤ 10,–,–,–,–,–,–,Activity [10]: Non-Toxic
COc1cc2c(cc1OC)CN(CCc1ccc(NC(=O)c3cc(OC)c(OC)cc3NC(=O)c3cnc4ccccc4c3)cc1)CC2,–,≤ 10,356,≥ 1180,72,6220,–,–,–
COC(=O)c1ccc(-c2cn(-c3ccc(CCN4CCc5cc(OC)c(OC)cc5C4)cc3)nn2)cc1NC(=O)c1ccc2ccccc2n1,–,≤ 10,–,–,–,–,–,Not Active,–
COc1cc2c(cc1OC)CN(CCc1ccc(-n3cc(-c4ccc(C(C)=O)c(NC(=O)c5ccc6ccccc6n5)c4)nn3)cc1)CC2,–,≤ 10,–,–,–,–,–,Not Active,–
COCCOCCOCCOc1cc2c(cc1OC)CCN(Cc1ccc(-n3cc(-c4ccc(C(=O)OC)c(NC(=O)c5ccc6ccccc6n5)c4)nn3)cc1)C2,≥ 21,≤ 10,≥ 25000,–,85,153,–,–,–
COc1ccc(/C(C#N)=C/c2ccc(N3CCC(O)CC3)s2)cc1OC,≥ 53,–,≥ 65500,–,106,3350,99,–,"IC50 [3]: ≥ 39800 nM; EC50 at 1 h (ABCG2 (Homo sapiens) [9]): 327 nM; Emax at 1 h, 30 µM (ABCC1 (MRP1) [6]): ≥ 81%"
COc1ccc2c3c([nH]c2c1)[C@H](CC(C)C)N1C(=O)[C@H](CCC(=O)OC(C)(C)C)NC(=O)[C@@H]1C3,≥ 11,–,–,–,–,–,–,–,"Activity [11]: Toxic; Emax at 1 h, 30 µM (ABCC1 (MRP1) [6]): 29%; Activity [12]: Non-Toxic"
COc1ccc2c3c([nH]c2c1)[C@H](C=C(C)C)N1C(=O)[C@@H]2CCCN2C(=O)[C@@H]1C3 [FUMITREMORGIN],–,≤ 10,–,1810,–,1480,-20,Not Active,EC50 at 1 h (ABCG2 (Homo sapiens) [9]): 412 nM
COC(=O)c1ccc(-c2cn(-c3ccc(CN4CCc5cc(OC)c(OC)cc5C4)cc3)nn2)cc1NC(=O)c1ccc2ccccc2n1,≥ 25,≤ 10,≥ 10700,–,–,–,–,–,–
COCCOCCOCCOc1cc2c(cc1OC)CCN(CCc1ccc(-n3cc(-c4ccc(C(=O)OC)c(NC(=O)c5ccc6ccccc6n5)c4)nn3)cc1)C2,80,≤ 10,1620,–,86,144,–,–,–
COc1ccc(CCNC(=O)c2cc(=O)c3c(OCc4ccccc4)cccc3o2)cc1OC,–,≤ 10,–,–,–,–,–,Not Active,–
